Converted amounts (≈) assume the structure as drawn. “And” between values parts separate entries of the source, which are not always exact repeats. Identical values can stand only once.
Key:
Salmonella enteritidis = assay: Compound was tested in vitro for antibacterial activity against Salmonella enteritidis E497 strain.; conditions: Salmonella enterica
Escherichia coli = assay: Compound was tested in vitro for antibacterial activity against Escherichia coli CB64 strain; assay type: functional
Outline: (§1)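 Inocula grown on agar slants or in liquid M9 or Davis-Mingoli minimal medium for 7–16 h at 37 °C. Peptides dissolved in 50 mM potassium phosphate, pH 7.4, serially diluted 2- or 10-fold in the same buffer, filter-sterilized.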

Pseudomonas aeruginosa = assay: Compound was tested in vitro for antibacterial activity against Pseudomonas aeruginosa 647 strain.; assay type: functional
Outline: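 Broth microdilution MIC. Inocula were pre-grown on agar slants or in M9 or Davis-Mingoli minimal medium for 7–16 h at 37 °C. Peptides were dissolved in 50 mM potassium phosphate, pH 7.4, serially diluted 2- or 10-fold, and filter-sterilised. Wells held 10^5 cfu/mL in M-9 broth with thiamine and lysine, read after 16 h at 37 °C.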

Providencia rettgeri = assay: Compound was tested in vitro for antibacterial activity against Providencia rettgeri AAB-137 strain.; assay type: functional
Outline: as §1

Serratia marcescens = assay: Compound was tested in vitro for antibacterial activity against Serratia marcescens ATCC 13880 strain; assay type: functional
Outline: as §1

Enterobacter cloacae [1] = assay: Compound was tested in vitro for antibacterial activity against Enterobacter cloacae P99 strain; assay type: functional
Outline: as §1

Klebsiella pneumoniae = assay: Compound was tested in vitro for antibacterial activity against Klebsiella pneumoniae 4200 strain.; assay type: functional
Outline: as §1

[2] = Compound was tested in vitro for antibacterial activity against Citrobacter sp 2404 strain.; assay type: functional
Outline: as §1

Enterobacter cloacae [3] = assay: Reversal of antibacterial activity by the compound, expressed as agar disc zone size with LL-DAP (0.38 ug/disc); No zone; assay type: functional, organism-based
Enterobacter cloacae [4] = assay: Reversal of antibacterial activity by the compound, expressed as agar disc zone size with LL-DAP (0.19 ug/disc); assay type: functional
Enterobacter cloacae [5] = assay: Reversal of antibacterial activity by the compound, expressed as agar disc zone size with LL-DAP (0.76 ug/disc); No zone; assay type: functional, organism-based
Enterobacter cloacae [6] = assay: Reversal of antibacterial activity by the compound, expressed as agar disc zone size with LL-DAP (0.0 ug/disc); assay type: functional
Enterobacter cloacae [7] = assay: Reversal of antibacterial activity by the compound, expressed as agar disc zone size with L-Ala-LL-DAP (0.0 ug/disc); assay type: functional
Enterobacter cloacae [8] = assay: Reversal of antibacterial activity by the compound, expressed as agar disc zone size with L-Ala-LL-DAP (6.5 ug/disc); assay type: functional
Enterobacter cloacae [9] = assay: Reversal of antibacterial activity by the compound, expressed as agar disc zone size with L-Ala-LL-DAP (26 ug/disc); No zone; assay type: functional, organism-based

| Structure (SMILES) | MIC (Salmonella enteritidis) [µg/mL] | MIC (Escherichia coli) [µg/mL] | MIC (Pseudomonas aeruginosa) [µg/mL] | MIC (Providencia rettgeri) [µg/mL] | MIC (Serratia marcescens) [µg/mL] | MIC (Enterobacter cloacae [1]) [µg/mL] | MIC (Klebsiella pneumoniae) [µg/mL] | MIC [2] [µg/mL] | Zone size (Enterobacter cloacae [3]) | Zone size (Enterobacter cloacae [4]) | Zone size (Enterobacter cloacae [5]) | Zone size (Enterobacter cloacae [6]) [mm] | Zone size (Enterobacter cloacae [7]) [mm] | Zone size (Enterobacter cloacae [8]) | Zone size (Enterobacter cloacae [9]) |
| --- | --- | --- | --- | --- | --- | --- | --- | --- | --- | --- | --- | --- | --- | --- | --- |
| C[C@H](N)C(=O)N[C@@H](CCCCC(=O)O)C(=O)O | 16 (≈ 65 µM) | 16 (≈ 65 µM) | 1000 (≈ 4060 µM) | 4 (≈ 16.2 µM) | 8 (≈ 32.5 µM) | 4 (≈ 16.2 µM) | 16 (≈ 65 µM) | 8 (≈ 32.5 µM) | – | – | – | – | – | – | – |
| N[C@@H](CCCCC(=O)O)C(=O)N1CCC[C@H]1C(=O)O | > 1000 | > 1000 | – | 4 (≈ 14.7 µM) | > 1000 | 8 (≈ 29.4 µM) | 16 (≈ 58.8 µM) | > 1000 | – | – | – | – | – | – | – |
| O=C(O)CCCC[C@H](NC(=O)[C@@H]1CCCN1)C(=O)O | > 1000 | 500 (≈ 1840 µM) | – | 250 (≈ 918 µM) | > 1000 | 250 (≈ 918 µM) | 63 (≈ 231 µM) | 250 (≈ 918 µM) | – | – | – | – | – | – | – |
| C[C@H](N)C(=O)N[C@@H](C)C(=O)N[C@@H](CCCCC(=O)O)C(=O)O | 2 (≈ 6.3 µM) | 31 (≈ 97.7 µM) | – | 125 (≈ 394 µM) | 16 (≈ 50.4 µM) | 63 (≈ 199 µM) | 1000 (≈ 3150 µM) | 250 (≈ 788 µM) | No zone | 17 mm and 21 mm | No zone | 25 | 25 | 9 mm and 15 mm | No zone |
| NC(CCCCC(=O)O)C(=O)O (centres undefined) | > 1000 | > 1000 | > 1000 | – | > 1000 | > 1000 | 500 (≈ 2850 µM) | > 1000 | – | – | – | – | – | – | – |
| CC(N)C(=O)NCCP(=O)(O)O (centres undefined) [ALAFOSALIN] | 50 (≈ 255 µM) | < 0.1 | > 100 | > 100 | 1.6 (≈ 8.16 µM) | 100 (≈ 510 µM) | 1.6 (≈ 8.16 µM) | 25 (≈ 127 µM) | – | – | – | – | – | – | – |
| C[C@H](NC(=O)[C@@H](N)CCCCC(=O)O)C(=O)O | 8 (≈ 32.5 µM) | 2 (≈ 8.12 µM) | > 1000 | < 1 | 2 (≈ 8.12 µM) | 4 (≈ 16.2 µM) | 8 (≈ 32.5 µM) | 2 (≈ 8.12 µM) | – | – | – | – | – | – | – |

From ChEMBL document CHEMBL1123511, “Peptides of 2-aminopimelic acid: antibacterial agents that inhibit diaminopimelic acid biosynthesis” (1986)
